Molecules are shown by their SMILES.

Here are results for 1 molecule from ChEMBL document CHEMBL5712911, “A homogeneous bioluminescent immunoassay to probe cellular signaling pathway regulation” (Commun Biol, 2020).

A short description of this data set: Effect on total IkappaBalpha level in human MCF7 cells measured after 4 hrs by NanoBiT cell-based immunoassay. The format is toxicity. The conditions noted are these: mcf7, 4 h. In short, it runs like this:
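MCF-7 cells (50,000/well) held overnight at 37 °C, 5% CO2 without serum, then given a compound titration for 4 h. Lysed 20 min in buffer with 0.1% digitonin and protease/phosphatase inhibitors; mouse and rabbit anti-IκBα primaries plus NanoBiT-labelled anti-mouse/anti-rabbit secondaries added, 90 min at 23 °C; Nano-Glo substrate; luminescence read. Means ± S.E.M., n = 3 technical replicates.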

Consider `C[C@]12CC[C@@H]3c4ccc(O)cc4C[C@@H](CCCCCCCCC[S+]([O-])CCCC(F)(F)C(F)(F)F)[C@H]3[C@@H]1CC[C@@H]2O` (stereo partly specified) [FULVESTRANT], for which the Activity entry was “Non-Toxic”.
